The source made the active and inactive calls. The calls are words filed in the database; no cut-off is given here.
What was measured:
[1] = molecular target: T1, Indoleamine 2,3-dioxygenase 2 (Mus musculus, UniProt Q8R0V5); assay: Inhibition of mouse IDO2 expressed in human T-REx cells using L-tryptophan as substrate after 20 hrs; assay type: cell-based
T1 sequence (Q8R0V5 whole entry): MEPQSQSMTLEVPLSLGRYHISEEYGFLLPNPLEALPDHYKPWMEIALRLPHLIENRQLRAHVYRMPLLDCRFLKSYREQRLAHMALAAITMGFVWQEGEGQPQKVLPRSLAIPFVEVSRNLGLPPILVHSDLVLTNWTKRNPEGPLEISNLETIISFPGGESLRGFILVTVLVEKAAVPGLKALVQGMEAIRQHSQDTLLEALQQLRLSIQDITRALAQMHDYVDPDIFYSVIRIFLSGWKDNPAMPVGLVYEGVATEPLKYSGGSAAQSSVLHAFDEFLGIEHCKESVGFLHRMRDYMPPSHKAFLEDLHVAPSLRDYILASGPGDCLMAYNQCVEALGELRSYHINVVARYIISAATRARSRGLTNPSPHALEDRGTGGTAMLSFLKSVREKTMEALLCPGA
In short: (§1)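 HeLa cells (endogenous human IDO1) were induced with 100 ng/mL IFNγ for 24 h at 100 μM Trp. T-REx cells carried tet-regulated human TDO (2 ng/mL doxycycline, 24 h, 100 μM Trp) or mouse IDO2 (doxycycline plus 8 mM 5-aminolevulinic acid, 20 μM hemin, 4 mM Trp, 48 h). After induction, compound serial dilutions were added in medium with final Trp 100 μM (IDO1/TDO) or 2 mM (IDO2) for 20 h at 37 °C. Read-out was TCA fixation, 65 °C hydrolysis, then p-dimethylaminobenzaldehyde colour.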

[2] = molecular target: T2, Tryptophan 2,3-dioxygenase (Homo sapiens, UniProt P48775); assay: Inhibition of TDO (unknown origin) at 100 uM using L-tryptophan as substrate by spectrophotometric method relative to control
Target sequence in this assay (P48775 whole entry, looked up): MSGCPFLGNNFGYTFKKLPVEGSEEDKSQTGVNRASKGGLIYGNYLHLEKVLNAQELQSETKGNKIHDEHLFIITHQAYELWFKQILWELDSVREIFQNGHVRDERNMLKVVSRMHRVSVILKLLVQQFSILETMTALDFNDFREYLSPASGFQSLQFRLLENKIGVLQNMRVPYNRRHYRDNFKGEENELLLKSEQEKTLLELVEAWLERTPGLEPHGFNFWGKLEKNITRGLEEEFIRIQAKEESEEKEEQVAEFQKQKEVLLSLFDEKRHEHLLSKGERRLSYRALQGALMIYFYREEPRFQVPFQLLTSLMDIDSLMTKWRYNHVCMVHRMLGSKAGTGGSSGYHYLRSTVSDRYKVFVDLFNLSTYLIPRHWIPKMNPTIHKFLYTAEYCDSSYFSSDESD

Homo sapiens [3] = species: Homo sapiens; assay: Selectivity ratio of IC50 for inhibition of human TDO expressed in human T-REx cells to IC50 for inhibition of IDO1 in human HeLa cells; assay type: cell-based; in short: as §1
[4] = molecular target: T2, Tryptophan 2,3-dioxygenase; assay: Inhibition of human TDO expressed in human T-REx cells using L-tryptophan as substrate after 20 hrs; assay type: cell-based; in short: as §1
Target sequence in this assay (P48775 whole entry): as the sequence (P48775 whole entry, looked up) above

[5] = molecular target: T3, Indoleamine 2,3-dioxygenase 2 (Homo sapiens) (UniProt Q6ZQW0); assay: Inhibition of IDO2 (unknown origin) at 100 uM using L-tryptophan as substrate by spectrophotometric method relative to control
T3 sequence (whole entry): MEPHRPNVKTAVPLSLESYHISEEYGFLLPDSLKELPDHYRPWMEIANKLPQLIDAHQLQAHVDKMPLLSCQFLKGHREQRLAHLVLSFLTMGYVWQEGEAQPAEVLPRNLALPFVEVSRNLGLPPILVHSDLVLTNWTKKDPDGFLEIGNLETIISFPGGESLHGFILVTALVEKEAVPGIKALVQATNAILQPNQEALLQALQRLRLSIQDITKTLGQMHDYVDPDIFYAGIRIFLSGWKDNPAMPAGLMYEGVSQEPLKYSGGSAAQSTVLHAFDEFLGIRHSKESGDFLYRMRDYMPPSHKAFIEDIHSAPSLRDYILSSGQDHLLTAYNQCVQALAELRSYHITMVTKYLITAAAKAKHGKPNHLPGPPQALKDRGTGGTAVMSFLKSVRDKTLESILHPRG

[6] = molecular target: T4, Indoleamine 2,3-dioxygenase 2 (Homo sapiens, UniProt Q6ZQW0); assay: Inhibition of IDO2 (unknown origin) using L-tryptophan as substrate by spectrophotometric method
T4 sequence (Q6ZQW0 whole entry): T3 sequence (whole entry)

[7] = molecular target: T5, Indoleamine 2,3-dioxygenase 1 (Homo sapiens, UniProt P14902); assay: Inhibition of IDO1 (unknown origin) using L-tryptophan as substrate by spectrophotometric method
Target sequence in this assay (P14902 whole entry): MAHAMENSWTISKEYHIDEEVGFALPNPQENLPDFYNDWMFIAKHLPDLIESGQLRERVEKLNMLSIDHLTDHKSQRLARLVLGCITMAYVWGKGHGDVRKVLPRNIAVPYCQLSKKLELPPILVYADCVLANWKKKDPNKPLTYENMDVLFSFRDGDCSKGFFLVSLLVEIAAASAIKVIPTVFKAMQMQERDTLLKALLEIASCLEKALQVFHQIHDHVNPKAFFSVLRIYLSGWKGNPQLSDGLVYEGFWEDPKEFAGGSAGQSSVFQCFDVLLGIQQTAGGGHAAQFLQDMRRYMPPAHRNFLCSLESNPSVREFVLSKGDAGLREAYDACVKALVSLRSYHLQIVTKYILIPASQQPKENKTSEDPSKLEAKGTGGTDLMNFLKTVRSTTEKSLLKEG

[8] = molecular target: T5, Indoleamine 2,3-dioxygenase 1; assay: Inhibition of IDO1 (unknown origin) at 100 uM using L-tryptophan as substrate by spectrophotometric method relative to control
Target sequence in this assay (P14902 whole entry, looked up): as the sequence (P14902 whole entry) above

[9] = Selectivity ratio of IC50 for inhibition of mouse IDO2 expressed in human T-REx cells to IC50 for inhibition of IDO1 in human HeLa cells; assay type: cell-based; in short: as §1
[10] = Cytotoxicity against human HeLa cells assessed as cell viability up to 100 uM relative to control; assay type: cell-based; details: read-out: Activity
[11] = molecular target: T5, Indoleamine 2,3-dioxygenase 1; assay: Inhibition of IDO1 in human HeLa cells using L-tryptophan as substrate after 20 hrs; assay type: cell-based; in short: as §1
Target sequence in this assay (P14902 whole entry): as above

[12] = molecular target: T2, Tryptophan 2,3-dioxygenase; assay: Inhibition of TDO (unknown origin) using L-tryptophan as substrate by spectrophotometric method
Target sequence in this assay (P48775 whole entry): as the sequence (P48775 whole entry, looked up) above

[13] = molecular target: T5, Indoleamine 2,3-dioxygenase 1; assay: Inhibition of IDO1 (unknown origin) at 200 uM using L-tryptophan as substrate by spectrophotometric method relative to control
Target sequence in this assay (P14902 whole entry, looked up): as the sequence (P14902 whole entry) above

[14] = molecular target: T2, Tryptophan 2,3-dioxygenase; assay: Inhibition of TDO (unknown origin) at 200 uM using L-tryptophan as substrate by spectrophotometric method relative to control
Target sequence in this assay (P48775 whole entry, looked up): as the sequence (P48775 whole entry, looked up) above

[15] = molecular target: T3, Indoleamine 2,3-dioxygenase 2 (Homo sapiens); assay: Inhibition of IDO2 (unknown origin) at 200 uM using L-tryptophan as substrate by spectrophotometric method relative to control
[16] = molecular target: T5, Indoleamine 2,3-dioxygenase 1; assay: Inhibition of IDO1 in human HeLa cells at IC50 using L-tryptophan as substrate after 24 hrs in presence of 100% human serum by LC-MS/MS analysis; assay type: cell-based
Target sequence in this assay (P14902 whole entry, looked up): as the sequence (P14902 whole entry) above

Homo sapiens [17] = species: Homo sapiens; assay: Selectivity ratio of IC50 for inhibition of mouse IDO2 expressed in human T-REx cells to IC50 for inhibition of human TDO expressed in human T-REx cells; assay type: cell-based; in short: as §1
Homo sapiens [18] = species: Homo sapiens; assay: Selectivity ratio of IC50 for inhibition of IDO2 (unknown origin) to IC50 for inhibition of IDO1 (unknown origin)
Homo sapiens [19] = species: Homo sapiens; assay: Selectivity ratio of IC50 for inhibition of TDO (unknown origin) to IC50 for inhibition of IDO1 (unknown origin)

IC50 ([11]; hela)	SMILES	IC50 [1]	inhibition [2]	Ratio IC50 (Homo sapiens [3])	IC50 [4]	inhibition [5]	IC50 [6]	IC50 [7]	inhibition [8]	Ratio IC50 [9]	viability [10]	IC50 [11]	IC50 [12]	inhibition [13]	inhibition [14]	inhibition [15]	inhibition [16]	Ratio IC50 (Homo sapiens [17])	Ratio IC50 (Homo sapiens [18])	Ratio IC50 (Homo sapiens [19])
–	NOC(c1ccccc1)c1ccccc1Cl (stereo not drawn)	10.7 µM	89.8%	5 to 10	21.8 µM	> 95%	25 µM	18 µM	> 95%	5 to 10	≥ 80%	2.48 µM	–	–	–	–	–	–	–	–
–	NOC(c1ccccc1)c1cccc(C(F)(F)F)c1F (stereo not drawn)	16.8 µM	93.2%	–	5.62 µM	81.1%	–	6 µM	> 95%	–	≥ 80%	0.933 µM	–	–	–	–	–	–	–	–
–	NOC(c1ccccc1)C1CCCCC1 (stereo not drawn)	40.2 µM	43.6%	–	2770 µM	88.6%	–	–	76%	–	≥ 80%	21 µM	–	–	–	–	–	–	–	–
1.11 µM	COc1ccccc1C(ON)c1ccccc1 (stereo not drawn)	16.5 µM	–	–	48.8 µM	80%	–	23 µM	> 95%	–	≥ 80%	–	–	–	–	–	–	–	–	–
–	NOC(c1ccccc1)c1cccc(Br)c1 (stereo not drawn)	11.8 µM	92.6%	–	7.15 µM	77.6%	–	1 µM	> 95%	–	60%	0.59 µM	–	–	–	–	–	–	–	–
–	NOC(c1ccc(F)cc1)c1ccc(F)cc1	12.1 µM	> 95%	–	5.15 µM	73.6%	–	9 µM	> 95%	–	≥ 80%	1.68 µM	9 µM	–	–	–	–	–	–	–
–	NOC(c1ccccc1)c1ccc(O)cc1 (stereo not drawn)	12.6 µM	–	–	29.8 µM	–	–	–	–	–	≥ 80%	2.89 µM	–	18.3%	48.7%	72.3%	–	–	–	–
–	NOC(c1ccccc1)c1cccc(Cl)c1Cl (stereo not drawn)	8.95 µM	> 95%	–	4.54 µM	72.4%	–	8 µM	> 95%	–	≥ 80%	1.87 µM	9 µM	–	–	–	–	–	–	–
–	NOC(c1ccccc1)c1ccc(F)cc1F (stereo not drawn)	18.9 µM	90.3%	–	6.37 µM	46%	–	7 µM	> 95%	–	60%	1.21 µM	–	–	–	–	–	–	–	–
1.73 µM	NOC(c1ccccc1)c1cccc(C(F)(F)F)c1 (stereo not drawn)	24.7 µM	> 95%	–	13.6 µM	–	–	–	18%	–	≥ 80%	–	12 µM	–	–	–	–	–	–	–
–	NOC(c1ccccc1)c1cc(Cl)cc(Cl)c1 (stereo not drawn)	8.66 µM	83.4%	–	5.7 µM	69.8%	–	2 µM	> 95%	–	≥ 80%	0.87 µM	–	–	–	–	Active	–	–	–
–	NOC(c1ccccc1)c1ccsc1 (stereo not drawn)	49.9 µM	93.3%	–	4.41 µM	76.5%	–	–	83%	10	≥ 80%	3.36 µM	–	–	–	–	–	10	–	–
–	NOC(c1ccccc1)c1cc(C(F)(F)F)ccc1F (stereo not drawn)	8.94 µM	73.4%	–	9.02 µM	73.8%	–	8 µM	> 95%	–	≥ 80%	1.09 µM	–	–	–	–	–	–	–	–
–	NOC(c1ccccc1)c1cc(C(F)(F)F)cc(C(F)(F)F)c1 (stereo not drawn)	14.5 µM	–	–	77.4 µM	–	–	–	–	–	60%	3.35 µM	–	56%	50.8%	53.3%	–	–	–	–
–	NOC(c1ccccc1)c1ccccc1Br (stereo not drawn)	12.3 µM	90.4%	5 to 10	22.5 µM	81%	–	17 µM	> 95%	5 to 10	≥ 80%	1.46 µM	–	–	–	–	–	–	–	–
–	NOC(c1ccc(Cl)cc1)c1ccc(Cl)cc1	12.5 µM	> 95%	–	4.53 µM	69.3%	–	3 µM	> 95%	–	≥ 80%	1.09 µM	2 µM	–	–	–	–	–	–	–
–	O=C1CC(c2c[nH]c3ccc(F)cc23)C(=O)N1 (stereo not drawn) [PF-06840003]	327 µM	–	–	378 µM	–	–	–	–	–	≥ 80%	–	–	–	–	–	–	–	–	–
–	NOC(c1ccccc1)c1cc(F)cc(F)c1 (stereo not drawn)	8.75 µM	92.6%	–	3.48 µM	83%	–	4 µM	> 95%	–	≥ 80%	0.357 µM	–	–	–	–	–	–	–	–
–	NOC(c1ccccc1)c1ccc(Cl)cc1 (stereo not drawn)	27.8 µM	> 95%	–	23.7 µM	74.3%	–	5 µM	> 95%	–	≥ 80%	7.15 µM	5 µM	–	–	–	–	–	–	–
–	NOC(c1ccccc1)c1ccc(Cl)cc1Cl (stereo not drawn)	7.68 µM	> 95%	–	4.82 µM	73%	–	4 µM	> 95%	–	≥ 80%	1.99 µM	6 µM	–	–	–	inactive	–	–	–
–	NOC(c1ccccc1)c1ccc(Cl)c(Cl)c1 (stereo not drawn)	19.5 µM	> 95%	–	8.11 µM	> 95%	32 µM	2 µM	> 95%	–	≥ 80%	1.91 µM	4 µM	–	–	–	–	–	–	–
–	NOC(CCCC(=O)Nc1ccccc1)c1cccc(Cl)c1 (stereo not drawn)	36.1 µM	75.5%	–	123 µM	84.3%	–	3 µM	> 95%	–	≥ 80%	1.43 µM	–	–	–	–	–	–	> 20	> 20
–	NS(=O)(=O)NCCNc1nonc1C(=NO)Nc1ccc(F)c(Br)c1 [EPACADOSTAT]	18.9 µM	–	–	25.2 µM	–	–	–	–	–	≥ 80%	–	–	–	–	–	–	–	–	–
–	NOC(c1ccccc1)c1ccccc1F (stereo not drawn)	30.5 µM	87.2%	–	3.92 µM	77.8%	–	12 µM	> 95%	10	≥ 80%	1.26 µM	–	–	–	–	–	10	–	–
–	NOC(c1ccccc1)c1cccc(F)c1 (stereo not drawn)	9.99 µM	> 95%	–	6.21 µM	82%	–	5 µM	> 95%	–	≥ 80%	0.939 µM	6 µM	–	–	–	–	–	–	–
–	NOC(CCc1cccc(Cl)c1)c1ccccc1 (stereo not drawn)	20.5 µM	93.1%	–	58.7 µM	78.1%	–	7 µM	> 95%	–	≥ 80%	6.74 µM	–	–	–	–	–	–	–	–

Reference: ChEMBL document CHEMBL4325907, “Diaryl hydroxylamines as pan or dual inhibitors of indoleamine 2,3-dioxygenase-1, indoleamine 2,3-dioxygenase-2 and tryptophan dioxygenase” (Eur J Med Chem, 2019)
